Data reported in ChEMBL document CHEMBL1143973, “Imine derivatives as new potent and selective CB2 cannabinoid receptor agonists with an analgesic action” (Bioorg Med Chem, 2008).
Values after ≈ are worked out from the molar mass of the structure shown. Active and inactive are the calls of the source.

What was measured:
[1] = molecular target: T1, Cannabinoid receptor 2 (Homo sapiens, UniProt P34972); test: Agonist activity at human recombinant CB2 receptor expressed in CHO cells by [35S]GTP-gamma-S binding assay relative to CP-55940; type: functional, cell-based
T1 sequence (P34972 whole entry): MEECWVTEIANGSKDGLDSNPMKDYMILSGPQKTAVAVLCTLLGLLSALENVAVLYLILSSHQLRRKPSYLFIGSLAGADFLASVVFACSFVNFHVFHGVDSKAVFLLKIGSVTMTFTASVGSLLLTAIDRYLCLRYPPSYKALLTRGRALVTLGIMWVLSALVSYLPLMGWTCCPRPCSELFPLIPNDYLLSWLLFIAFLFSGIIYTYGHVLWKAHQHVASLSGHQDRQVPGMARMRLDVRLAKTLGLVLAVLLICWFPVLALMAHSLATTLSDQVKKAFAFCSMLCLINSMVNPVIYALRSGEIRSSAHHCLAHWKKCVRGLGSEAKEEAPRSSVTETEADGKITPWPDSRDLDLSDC
In short: (§1)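 Membranes from CHO cells expressing human CB2 (5 µg/well) in Hepes buffer pH 7.4 with 100 mM NaCl, 3 mM MgCl2, 0.2% BSA, 3 µM GDP and 30 µg/mL saponin. Preincubated with compound for 30 min at 30 °C, then 0.1 nM [35S]GTPγS added for a further 30 min at 30 °C. Filtered and counted. Nonspecific binding defined with 10 µM GTPγS. Emax expressed relative to the maximal response to CP 55,940.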

[2] = molecular target: T2, Cannabinoid receptor 1 (Homo sapiens, UniProt P21554); test: Displacement of [3H]CP-55940 from human recombinant CB1 receptor expressed in CHO cells; type: cell-based
T2 sequence (P21554 whole entry): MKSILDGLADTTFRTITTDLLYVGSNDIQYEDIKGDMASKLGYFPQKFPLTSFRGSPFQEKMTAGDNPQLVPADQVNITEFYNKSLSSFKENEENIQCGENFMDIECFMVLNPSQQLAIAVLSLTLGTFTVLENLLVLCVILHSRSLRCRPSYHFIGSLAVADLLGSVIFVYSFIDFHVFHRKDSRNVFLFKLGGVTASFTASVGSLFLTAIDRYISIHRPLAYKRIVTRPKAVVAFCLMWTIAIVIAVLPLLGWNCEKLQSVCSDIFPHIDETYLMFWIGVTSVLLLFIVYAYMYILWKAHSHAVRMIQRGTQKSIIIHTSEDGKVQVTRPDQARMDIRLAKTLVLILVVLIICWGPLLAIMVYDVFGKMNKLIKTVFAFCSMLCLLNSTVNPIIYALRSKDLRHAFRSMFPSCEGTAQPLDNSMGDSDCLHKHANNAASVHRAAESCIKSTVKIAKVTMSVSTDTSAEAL

[3] = molecular target: T1, Cannabinoid receptor 2; test: Agonist activity at human recombinant CB2 receptor expressed in CHO cells by [35S]GTP-gamma-S binding assay; type: functional, cell-based
In short: as §1, with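 “GTPγS.” for “GTPγS. Emax expressed relative to the maximal response to CP 55,940.”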

[4] = molecular target: T1, Cannabinoid receptor 2; test: Displacement of [3H]CP-55940 from human recombinant CB2 receptor expressed in CHO cells; type: cell-based
[5] = molecular target: T2, Cannabinoid receptor 1; test: Agonist activity at CB1 receptor; type: functional
[6] = molecular target: T1, Cannabinoid receptor 2; test: Agonist activity at CB2 receptor; type: functional
In short: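 [³⁵S]GTPγS binding on membranes of CHO cells expressing human CB2. Buffer 20 mM Hepes, 100 mM NaCl, 3 mM MgCl2, 0.2% BSA, 3 µM GDP, 30 µg/mL saponin, pH 7.4. Membranes (5 µg/well) preincubated with compounds 30 min at 30 °C, then 0.1 nM [³⁵S]GTPγS added for 30 min at 30 °C. Filtration and scintillation counting; nonspecific binding with 10 µM GTPγS. EC50 derived; Emax relative to CP 55,940 maximum.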

[7] = molecular target: T1, Cannabinoid receptor 2; test: Binding affinity to CB2 receptor
[8] = Solubility in water at 25 degC; type: physicochemical
In short: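 Excess compound shaken in water at room temperature for 24 h, then centrifuged for 10 min at 25 °C. Supernatant diluted in 50% aqueous acetonitrile and quantified by reversed-phase HPLC with UV detection at 230 nm.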

[9] = species on record: Homo sapiens; test: Selectivity for human CB2 receptor over human CB1 receptor
[10] = Metabolic stability in human liver microsomes after 15 mins; type: ADME, Microsome; settings: read-out: Stability
In short: (§2)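 Compound at 5 µM final incubated for 15 min at 37 °C with human or rat liver microsomes (1.0 mg protein/mL) in phosphate buffer with KCl, pH 7.4, plus an NADPH-generating system. Stopped with DMSO, centrifuged, and the remaining compound measured by LC-MS/MS. Run in triplicate.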

[11] = Plasma concentration in Sprague-Dawley rat at 10 mg/kg, po after 1.67 hrs; type: ADME, organism-based; design: dose 10 mg/kg, route oral
In short: (§3)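 Male Sprague–Dawley rats, 7–8 weeks old, dosed orally at 10 mg/kg. Blood taken from the tail vein and plasma stored at -80 °C. Plasma protein-precipitated with acetonitrile/methanol (9:1) containing internal standard, then quantified by LC-MS/MS (ESI, positive MRM). LLOQ 1 ng/mL. Mean ± SD of three animals.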

[12] = Tmax in Sprague-Dawley rat at 10 mg/kg, po; type: ADME, organism-based; design: dose 10 mg/kg, route oral; settings: in vivo; in short: as §3
[13] = Metabolic stability in Sprague-Dawley rat liver microsomes after 15 mins; type: ADME, Microsome; settings: read-out: Stability; in short: as §2
[14] = tested on: Rattus norvegicus; test: Reversal of mechanical hyperalgesia in Wistar rat at 30mg/kg, po after 1 hr by Randall-Selitto test; type: functional, organism-based
In short: (§4)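 Male Wistar rats (200–220 g) given 0.1 mL of 20% yeast suspension into the right hind paw plantar surface. Control paw-withdrawal threshold read by algesiometer 2 h after yeast, then compound given orally in 5% gum arabic vehicle. Threshold re-read at 1 and 3 h. Result expressed as %MPE. Seven rats per group; Dunnett's test versus vehicle.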

[15] = molecular target: T3, Cannabinoid receptor 2 (Rattus norvegicus, UniProt Q9QZN9); test: Displacement of [3H]CP-55940 from […] receptor in Sprague-Dawley rat spleen membrane; type: cell membranes
T3 sequence (Q9QZN9 whole entry): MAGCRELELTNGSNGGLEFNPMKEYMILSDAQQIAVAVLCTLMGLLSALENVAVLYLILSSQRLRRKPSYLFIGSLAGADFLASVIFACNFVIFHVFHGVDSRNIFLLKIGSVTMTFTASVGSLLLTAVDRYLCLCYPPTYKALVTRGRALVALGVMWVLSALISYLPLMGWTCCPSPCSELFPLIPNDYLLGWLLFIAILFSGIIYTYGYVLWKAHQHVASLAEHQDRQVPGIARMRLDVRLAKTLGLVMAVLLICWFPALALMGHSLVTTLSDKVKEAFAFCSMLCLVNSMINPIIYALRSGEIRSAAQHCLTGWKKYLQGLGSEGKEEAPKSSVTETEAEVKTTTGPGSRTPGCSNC
In short: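 Rat spleen membranes (100 µg/well) from male Sprague–Dawley rats in Tris-HCl buffer pH 7.4 with 5 mM EDTA, 5 mM MgCl2 and 0.2% BSA. Incubated with varying compound concentrations and 0.57 nM [3H]CP 55,940 at 25 °C for 120 min. Filtered and counted. Nonspecific binding defined with 2 µM CP 55,940.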

[16] = Half life in Sprague-Dawley rat at 10 mg/kg, po; type: ADME, organism-based; design: dose 10 mg/kg, route oral; settings: in vivo; in short: as §3
[17] = AUC (0 to 8 hrs) in Sprague-Dawley rat at 10 mg/kg, po; type: ADME, organism-based; design: time < 8 hr, dose 10 mg/kg, route oral; settings: plasma
[18] = tested on: Rattus norvegicus; test: Reversal of mechanical hyperalgesia in Wistar rat at 10 mg/kg, po after 1 hr by Randall-Selitto test; type: functional, organism-based; design: dose 10 mg/kg; in short: as §4
[19] = molecular target: T2, Cannabinoid receptor 1; test: Binding affinity to CB1 receptor

| SMILES | Emax [1] [%] | IC50 [2] [nM] | EC50 [3] [nM] | IC50 [4] [nM] | further results |
| --- | --- | --- | --- | --- | --- |
| Cn1c(C(C)(C)C)c/c(=N\C(=O)c2cccc(C(F)(F)F)c2F)n1CC1CCCC1 | 67 | 810 | 0.79 | – | – |
| Cn1c(C(C)(C)C)c/c(=N\C(=O)c2cccc(C(F)(F)F)c2F)n1CC1CCC1 | 96 | 940 | 0.32 | 1.7 | – |
| Cn1c(C(C)(C)C)c/c(=N\C(=O)c2cc(C(F)(F)F)ccc2F)n1CC1CC1 | 90 | 3700 | 8.8 | 23 | – |
| O=C(NCC1CCOCC1)c1cnc(Nc2ccc(Cl)cc2Cl)nc1C(F)(F)F [GW842166X] | – | – | – | – | EC50 [5]: > 30000 nM; EC50 [6]: 50 nM |
| Cn1c(C(C)(C)C)c/c(=N\C(=O)c2cccc(C(F)(F)F)c2Cl)n1CC1CC1 | 82 | 2200 | 1.5 | 3.7 | – |
| Cc1c(C(C)C)o/c(=N\C(=O)c2cccc(C(F)(F)F)c2)n1CC1CC1 | – | – | – | 24 | – |
| Cn1c(C(C)(C)C)c/c(=N\C(=O)c2cccc(C(F)(F)F)c2)n1CC1CC1 | – | – | – | 51 | – |
| CC(C)(C)c1nn(CC2CC2)/c(=N/C(=O)c2cccc(C(F)(F)F)c2)s1 | – | – | – | 300 | – |
| CC(C)OCCn1/c(=N/C(=O)c2cccc(C(F)(F)F)c2F)cc(C(C)(C)C)n1C | 76 | 760 | 0.85 | 2.6 | – |
| CCOCCn1/c(=N/C(=O)c2cccc(C(F)(F)F)c2F)cc(C(C)(C)C)n1C | 82 | 870 | 1.1 | 3.7 | – |
| CC1(C)C(C(=O)c2cn(CCN3CCOCC3)c3ccccc23)C1(C)C | – | – | – | – | IC50 [7]: 0.77 nM |
| CC(C)(C)c1c/c(=N\C(=O)c2cccc(C(F)(F)F)c2)n(CC2CC2)s1 | – | – | – | 9.5 | – |
| Cc1c(C(C)(C)C)s/c(=N\C(=O)c2cccc(C(F)(F)F)c2)n1CC1CC1 | – | – | – | – | solubility [8]: < 0.1 µg/mL; Ratio IC50 [9]: 270 |
| Cn1c(C(C)(C)C)c/c(=N\C(=O)c2cccc(C(F)(F)F)c2F)n1CC1CC1 | 85 | 4000 | 1.8 | 2.9 | remaining at 0.25 h [10]: 92%; Cmax [11]: 545 ng/mL; Tmax [12]: 1.67 h; remaining at 0.25 h [13]: 86%; solubility [8]: 59 µg/mL (≈ 148 µM); Ratio IC50 [9]: 1400; Activity [14]: Active; IC50 [15]: 1.4 nM; half-life [16]: 2.47 h; AUC(0-t) at 8 h [17]: 2160 ng·h/mL; Activity [18]: Active |
| CN1CCCCC1Cn1cc(C(=O)c2cc([N+](=O)[O-])ccc2I)c2ccccc21 (stereo not given) | – | – | – | – | IC50 [7]: 3.4 nM; IC50 [19]: 280 nM |
| CC(C)(C)c1c/c(=N\C(=O)c2cccc(C(F)(F)F)c2)n(CC2CC2)o1 | – | – | – | 46 | – |
| Cc1ccc(C(F)(F)F)cc1C(=O)/N=c1\cc(C(C)(C)C)n(C)n1CC1CC1 | – | – | – | 88 | – |
| Cc1c(C(=O)/N=c2\cc(C(C)(C)C)n(C)n2CC2CC2)cccc1C(F)(F)F | 73 | 1300 | 4.4 | 11 | – |
